# An excerpt weighted towards active compounds, which were near 1.8% of everything screened.
# Fam108B counter: Fam108B inhibition, counter-screen for RBBP9 inhibitors | recombinant Fam108B, FP-Rh probe fluorescence polarization | inhibition, % at 9.51 µM | 300,000 tested, 0.33% active | AID 1947;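 active means inhibition above the screen mean inhibition plus 3 SD, computed separately per campaign, cut at about 18% in these data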;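 further: inhibitors lower polarization as less probe binds the enzyme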
# TCR CD3 inh: human TCR-CD3 binding inhibition. 360,000 tested, 0.37% active. AID 651800. inhibition, % at 9.4 µM. TAMRA-labeled TCR probe fluorescence, biochemical; in the data active means inhibition above about 19%;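 further: recombinant mutant TCR 2C K166C tagged with TAMRA read by polarization; 0% = receptor in buffer alone and 100% = receptor with positive control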
# SIAE inh: human SIAE inhibition, primary screen; inhibition, % at 9.66 µM; 370,000 tested, 0.69% active; Q9HAT2; SIAE FP-Rh probe binding, fluorescence polarization; AID 1053197;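 active means inhibition above a cutoff: mean of compounds within the control limits plus 3 SD of those, cut at about 17% in these data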;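 further: 0% = plate median of compound wells and 100% = probe without SIAE protein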
# Target sequence (Q9HAT2 whole entry, looked up): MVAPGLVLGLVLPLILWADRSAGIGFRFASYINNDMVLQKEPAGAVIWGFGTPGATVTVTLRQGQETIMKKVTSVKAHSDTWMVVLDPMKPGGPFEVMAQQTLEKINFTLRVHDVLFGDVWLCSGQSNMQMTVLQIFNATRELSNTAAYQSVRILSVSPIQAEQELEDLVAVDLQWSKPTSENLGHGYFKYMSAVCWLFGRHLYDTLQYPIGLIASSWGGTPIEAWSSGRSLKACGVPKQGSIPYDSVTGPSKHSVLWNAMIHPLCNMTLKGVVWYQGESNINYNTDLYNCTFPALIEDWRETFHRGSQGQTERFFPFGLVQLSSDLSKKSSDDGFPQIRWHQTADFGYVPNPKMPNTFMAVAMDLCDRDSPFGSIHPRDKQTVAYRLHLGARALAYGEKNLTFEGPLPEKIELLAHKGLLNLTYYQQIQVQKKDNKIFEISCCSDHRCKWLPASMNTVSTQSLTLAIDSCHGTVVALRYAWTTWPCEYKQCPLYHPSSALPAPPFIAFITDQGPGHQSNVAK
# PME-1 inh: blocks human protein phosphatase methylesterase 1; Q9Y570; recombinant PME-1, FP-Rh probe fluorescence polarization; inhibition, % at 5.9 µM; 320,000 tested, 0.53% active;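 active means inhibition above the campaign mean of all compounds plus 3 SD, cut at about 26% in these data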;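 further: competitive labeling of PME-1 active site by serine hydrolase directed probe; 0% = PME-1 with DMSO and 100% = wells lacking PME-1 enzyme; inhibitors block probe labeling so polarization falls and inhibition rises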
# ABHD4 inh: inhibits mouse alpha/beta hydrolase domain 4; inhibition, % at 8.92 µM; Q8VD66; AID 720543; 370,000 tested, 0.54% active; purified mABHD4, FP-Rh probe fluorescence polarization;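 active means inhibition exceeding the mean over every tested compound plus 3 SD, cut at about 30% in these data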;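 further: 0% = plate median of compound wells and 100% = S159A mutant with DMSO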
#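 Test system: mABHD4 protein | Buffer or medium: HEPES pH 7.0 buffer, 150 mM NaCl, 0.01% Pluronic F-127 | Probe or stimulus: FP-Rh fluorescent activity-based probe, added after compound pre-incubation | Timing: Pre-incubation 45 min, probe exposure 60 min, at 25 °C | Technique: Fluorescence polarization, excitation 525 nm, emission 598 nm, BODIPY TMR filters | Repeats: Single well per compound (singlicate)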
# HTRA1 inh: inhibitors of human serine peptidase HTRA1; recombinant HTRA1, FP-rhodamine activity-based probe, fluorescence polarization; inhibition, % at 5.96 µM; 340,000 tested, 0.5% active; in the data active means inhibition above about 36%;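 further: 0% = enzyme with DMSO and 100% = wells lacking enzyme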
# * marks the source's active call; other numbers are inactive results; / = not tested or not shown.
SMILES,Fam108B counter,TCR CD3 inh,SIAE inh,PME-1 inh,ABHD4 inh,HTRA1 inh
Cc1cccc(-n2c(O)c(C=Nc3ccc(O)cc3)c3ccccc3c2=O)n1,3,2,6,6,7,-1
COC(=O)Cc1nnn2c1[C@@H](C)[C@@H](c1ccccc1Br)OC[C@H](C)C2,/,6,2,/,5,/
Cc1ncc(CO)c(/C=N/NC(=S)Nc2ccc(Cl)c(Cl)c2)c1O,16,13,19*,27*,-14,16
CC1=NN(C(N)=S)C(=O)C1N=Nc1cccc2ccccc12 (configuration not stated),23*,/,/,3,/,/
CCOC(=O)c1c(NC(C)=O)sc2c(O)c(Br)cc(Br)c12,0,9,6,4,36*,0
S=C(NCCNC(=S)Nc1ccccc1)Nc1ccccc1,2,-5,7,33*,-3,2
COc1ccc(S[C@]2(C(=O)N3CCOCC3)CC(=O)N(C(=O)C3CC3)[C@@H]2c2ccc(OC)cc2)cc1,/,/,4,/,4,/
COc1cccc(/C=C2/C(=O)NN(c3ccccc3)C2=O)c1,/,-4,2,/,4,7
Cc1nn(-c2ccccc2)c2sc(C(=O)N3CCN(Cc4ccc(F)cc4)CC3)cc12,/,/,-12,/,-15,/
N#C/C(=C(\O)c1cc(Cl)sc1Cl)c1nc2ccccc2[nH]1,12,-9,3,35*,19,0
O=C(COc1nsnc1N1CCOCC1)N/N=C/c1ccccc1O,3,-6,3,-1,-3,0
O=NN(Cc1cccnc1)Cc1cccnc1,/,-1,1,/,0,/
C[C@H]1[C@@H](OC(=O)N2CCOCC2)CC[C@@]23CCCN2C(=O)CCC[C@@H]13,/,/,4,/,1,/
COC(=O)/C(=C(O)\C=C\c1ccccc1[N+](=O)[O-])c1nc2ccccc2[nH]1,5,-7,-6,29*,4,-18
CC(C)c1ccc(S(=O)(=O)/N=C2\C=C(NS(=O)(=O)c3ccccc3)C(=O)c3ccccc32)cc1,6,-4,8,-12,51*,9
CC(C)(C)c1cc[n+](-c2[nH]c(=O)sc2/C=N/NC([S-])=Nc2ccccc2)cc1,6,-3,9,6,24,27
Cc1ncc(CO)c(/C=N/NC(=S)Nc2cccc(Cl)c2)c1O,6,/,/,14,/,43*
O=C(Nc1ccc(F)c(C(F)(F)F)c1)Nc1nnc(-c2ccncc2)s1,/,/,-5,/,-15,/
O=C(Cc1cccc2ccccc12)Nc1ccc(-c2cc3ccccc3oc2=O)cc1,-2,38*,-21,-5,-32,-11
CCC(=O)Nc1cccc(-c2cc3ccccc3oc2=O)c1,2,4,-9,8,-9,-1
C[C@H](CO)N1C[C@H](C)[C@@H](CN(C)C(=O)Nc2ccccc2)Oc2c(NC(=O)C3CCCCC3)cccc2C1=O,/,4,18*,/,1,-2
COc1ccccc1C(=O)Nc1ccc(S(=O)(=O)Nc2nccs2)cc1,1,-2,0,-13,3,-1
COc1cc(CC2COC(c3ccc(O)c(OC)c3)C2COC(C)=O)ccc1O (configuration not stated),5,23*,2,1,10,11
COc1ccc(C(=O)Oc2c(CN3CCOCC3)cc(Cl)c3cccnc23)cc1,0,-3,-4,1,5,40*
CC(C)CSc1nnc(-c2ccco2)n1C,/,/,0,/,2,/
SMILES,Fam108B counter,TCR CD3 inh,SIAE inh,PME-1 inh,ABHD4 inh,HTRA1 inh
O=S(=O)(Nc1nc(-c2sccc2Cl)cs1)c1cc(Cl)ccc1Cl,29*,/,/,13,/,-36
Cc1cc(/C=C2/NC(=O)N(Cc3ccccc3F)C2=O)c(C)n1C,4,-2,2,5,7,13
CCOC(=O)NC[C@@]1(C(=O)OC)CC(=O)N(C)[C@@H]1c1ccccc1,/,/,6,/,-1,/
Cc1cc(O)c2c(c1O)C(=O)[C@]13C(=C2O)C(=O)[C@@H]2[C@@H](O)[C@H]1[C@@H]1[C@H](O)[C@H]3C(=O)C3=C(O)c4c(O)cc(C)c(O)c4C(=O)[C@]312,/,/,/,/,/,41*
COCCn1c(C)cc(C(=O)COC(=O)c2ccc(Cl)c(S(N)(=O)=O)c2)c1C,25*,5,1,-4,2,0
COC(=O)c1cccc(Cn2ccc3ccc(-c4ccc5ccn(C(=O)c6cccc(OC)c6)c5c4)cc32)c1,/,/,-9,/,-21,/
Cc1cccc(-n2c3nc(=O)[nH]c(=O)c-3cc3cc([N+](=O)[O-])ccc32)c1,13,7,8,31*,0,7
COc1ccc(CNCC#CC2=CCCCC2)c(OC)c1,/,/,-2,/,10,/
Cc1ccc2[nH]c3c(N4CCN(Cc5ccc6c(c5)OCO6)CC4)ncnc3c2c1,/,4,2,/,2,/
Cc1cc(-c2ccc(N=Nc3c(S(=O)(=O)O)cc4cc(S(=O)(=O)O)cc(N)c4c3O)c(C)c2)ccc1N=Nc1c(S(=O)(=O)O)cc2cc(S(=O)(=O)O)cc(N)c2c1O,36*,/,/,3,/,/
O=c1[nH]c(C2CCCN(S(=O)(=O)c3ccccc3)C2)nc2c1nnn2Cc1ccccc1 (configuration not stated),1,5,-3,33*,5,-17
NNc1nc(-c2ccccc2)c2cc(Cl)ccc2n1,-5,2,5,3,6,5
COc1ccc(S(=O)(=O)N(C)C)cc1NC(=O)Cc1c[nH]c2ccccc12,-8,-4,-18,78*,-19,-4
COc1ccc(NC(=O)Nc2nnc(N3CCCCC3C)s2)cc1OC (configuration not stated),4,0,0,50*,5,8
COc1ccc(C2CC(c3ccc(OC)c(OC)c3)=NN2S(C)(=O)=O)cc1 (configuration not stated),-4,3,8,33*,0,-3
O=C1CN(C(=O)c2cc3ccccc3oc2=O)C(c2ccccc2)c2cc(F)ccc2N1 (configuration not stated),1,9,1,34*,2,0
COc1cc(/C=C/c2ccc3cccc(O)c3n2)ccc1O,14,-1,13,34*,18,34
COc1ccc(-c2nnc(SCC(=O)N/N=C\C=C/c3ccco3)n2-c2ccc(C)cc2)cc1,/,/,-7,/,-1,/
O=C(c1ccccc1F)N1CCN(Cc2nc3sc4c(c3c(=O)[nH]2)CCCC4)CC1,0,5,-2,27*,2,-1
CC(C)(C)n1nnnc1C(c1cccs1)N(Cc1cccnc1)Cc1ccco1 (configuration not stated),-1,0,-3,30*,-5,-6

# Bioassay records (PubChem)
